Screening data as filed in PubChem BioAssay.
PKA-R1A act = PKA-R1A complex activation; P00514+P68181; PKA-R1A dissociation, Cy5-IP20 fluorescence polarization; scaled: DMSO 0%, 113 µM cGMP 100%; activation, % at 11.4 µM; 340,000 tested, 0.083% active; AID 504707;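 active = percent activation above the mean of all tested compounds plus 3 SD, cut at about 19% in these data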;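 also: higher means more PKAc released from R1A so a rise in polarization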
Rin1 Abl inh = human Rin1-Abl interaction inhibition; P00519+Q13671; 360,000 tested, 0.4% active; inhibition, % at 7.35 µM; TR-FRET Rin1/Abl binding, biochemical; in the data active = inhibition above about 5%, passing the limit was not always enough
PKA-R2B act = activates the human PKA-R2B holoenzyme complex. P22694+P31323. 340,000 tested, 0.079% active. activation, % at 11.4 µM. PKA-R2B holoenzyme dissociation, Cy5-IP20 fluorescence polarization; R2B truncated from residue 108, S112A mutant; 0% DMSO only, 100% 113 µM cGMP;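 active = activation above a cutoff set at the mean over all compounds plus 3 SD, cut at about 18% in these data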;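 also: higher means more holoenzyme dissociation and a rise in polarization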
UCH37 DUB inh = human UCH37 deubiquitinating enzyme inhibition; Q9Y5K5; purified proteasome/UCH37, Ub-AMC cleavage fluorescence; inhibition, % (test concentration not listed); 330,000 tested, 0.33% active; AID 588478;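 active = mean inhibition over replicate wells above about 20%, limit read from the data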
Target sequence (Q9Y5K5 whole entry, looked up): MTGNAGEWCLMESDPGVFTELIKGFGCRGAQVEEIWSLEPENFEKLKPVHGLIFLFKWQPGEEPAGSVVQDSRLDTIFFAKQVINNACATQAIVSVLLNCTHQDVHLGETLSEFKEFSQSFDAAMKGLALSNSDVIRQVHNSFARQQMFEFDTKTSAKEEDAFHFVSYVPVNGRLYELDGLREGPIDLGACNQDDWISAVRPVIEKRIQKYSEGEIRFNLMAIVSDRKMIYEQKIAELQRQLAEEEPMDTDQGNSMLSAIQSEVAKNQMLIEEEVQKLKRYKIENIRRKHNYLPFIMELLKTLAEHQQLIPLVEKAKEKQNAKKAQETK
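Material: human UCH37 enzyme supplied as purified proteasome complex / Amount: 0.15 nM proteasome as dispensed / Buffer or medium: pH 7.4 Tris-HCl (50 mM) with ovalbumin, ATP-MgCl2, DTT / Times: preincubation 30 min, reaction 25 min, room temperature / Technique: AMC fluorescence from Ub-AMC cleavage, excitation 355 nm, emission 460 nm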
Rin1 Abl conf = Rin1-Abl interaction inhibition confirmation. inhibition, % at 7.35 µM. TR-FRET Rin1-Abl binding, purified proteins. AID 602124. shares compounds with Rin1 Abl inh. 1,300 tested, 49% active
GFP quencher = GFP fluorescence interference artifact; shares compounds with Rin1 Abl inh; inhibitors/quenchers counterscreen; inhibition, % at 6.75 µM; 1,300 tested, 8.5% active;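 also: ABL1-eGFP fusion protein alone without its partner RIN1-SBP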
GFP quench dose = GFP fluorescence interference dose response. AID 602182. GFP fluorescence interference/quenching counterscreen. 230 tested, under 10 active. IC50, µM. shares compounds with Rin1 Abl inh; call rule not given here;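 also: ABL1-eGFP fusion protein alone without its RIN1 binding partner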
Large screens that a line does not name were inactive (follow-up assays come after a bar, where shown). Sampled rows, rich in hits. Any-hit rate of the full collection: about 0.79%. Rule as the data show it, unless noted: active = inhibition above about 6.5%; inactive = the rest.

Cc1ccccc1OCC(=O)Nc1ccccc1-c1ccccc1	Rin1 Abl inh 7.0 | Rin1 Abl conf inactive | GFP quencher inactive
CCOc1ccc(S(=O)(=O)N2CCN(C)CC2)c(C)c1C	Rin1 Abl inh 5.8 | Rin1 Abl conf inactive | GFP quencher inactive
COc1ccc2c(c1)NC1(O)c3ccccc3C(=O)C21O (stereo not given)	none
O=C(Nc1ccn(CCCN2CCN(Cc3ccc(F)cc3)CC2)c(=O)n1)OCc1ccccc1	Rin1 Abl inh 19 (no result: UCH37 DUB inh) | Rin1 Abl conf 19 | GFP quencher inactive | GFP quench dose inactive
CCCCc1nnc(NC(=O)c2ccc(OCc3c(C)noc3C)cc2)s1	Rin1 Abl inh 17 | Rin1 Abl conf 28 | GFP quencher inactive | GFP quench dose inactive
Cc1cc(F)ccc1NS(=O)(=O)c1c(C)nc2scc(C)n2c1=O	none
O=C(c1ccncc1)N1CCN(C2CCCCC2)CC1	Rin1 Abl inh 10 | Rin1 Abl conf inactive | GFP quencher inactive
CC(C)CNc1ncnc2c1ncn2[C@H]1CN(Cc2ccc(Cl)cc2)C[C@@H](CO)O1	Rin1 Abl inh 18 (no result: PKA-R1A act, PKA-R2B act, UCH37 DUB inh) | Rin1 Abl conf 10 | GFP quencher inactive
CCCCn1c(N)c(N(CCC(C)C)C(=O)C2CCN(C(=O)c3ccccc3C)CC2)c(=O)[nH]c1=O	Rin1 Abl inh 8.4 | Rin1 Abl conf inactive | GFP quencher inactive
COc1ccc(COC(=O)C2=C(C)NC(=O)NC2c2cc(OC)ccc2OC)cc1 (stereo not given)	none
O=[N+]([O-])c1cccc(S(=O)(=O)NCCc2cccs2)c1	none
CC(C)NC1(C#N)CCN(Cc2ccccc2)CC1	none
COc1cc2cccc(OC)c(=O)c2c(O)c1OC	none
CCOC(=O)CCCCC(=O)c1[nH]c(=O)[nH]c1CSc1nc(C)cc(=O)[nH]1	Rin1 Abl inh 82 | Rin1 Abl conf 86 | GFP quencher inactive | GFP quench dose inactive
COc1cc(NC(=O)CC[C@H]2O[C@@H](n3cnc4c(NC(=O)c5ccccc5)ncnc43)[C@H](O)[C@@H]2O)cc(OC)c1OC	none (no result: PKA-R1A act, PKA-R2B act, UCH37 DUB inh)
O=C(CN(C(=O)c1csnn1)c1ccccc1)NCc1ccc2c(c1)OCO2	none
CC(C)(CO)CNC(=O)CC1C(=O)NCCN1CC(c1ccccc1)c1ccccc1 (stereo not given)	none
COc1ccc(COC(=O)C2=C(C)NC(=O)NC2c2cccc(OC)c2OC)cc1 (stereo not given)	Rin1 Abl inh 7.2 | Rin1 Abl conf inactive | GFP quencher inactive
COc1ccc(C(C)C)cc1S(=O)(=O)n1cnc(C)c1	Rin1 Abl inh 8.0 | Rin1 Abl conf inactive | GFP quencher inactive
Fc1ccc(-c2cc(-c3cccs3)cc(-c3ccccc3)n2)cc1	none
CCCN(CCC)S(=O)(=O)c1ccc(C(=O)NCc2ccc3c(c2)OCO3)cc1	Rin1 Abl inh 6.3 | Rin1 Abl conf inactive | GFP quencher inactive
Cc1cc(=O)n(-c2ccc(C(=O)O)cc2)[nH]1	Rin1 Abl inh 8.3 | Rin1 Abl conf inactive | GFP quencher inactive
O=C(Nc1cccc(C(F)(F)F)c1)c1cccnc1NCCc1ccccc1	none
O=c1c(-c2ccccc2)coc2c(CN3CCCC3)c(O)ccc12	Rin1 Abl inh 5.9 | Rin1 Abl conf inactive | GFP quencher inactive
O=C(CCO)c1ccc(O)cc1	Rin1 Abl inh 29 | Rin1 Abl conf 33 | GFP quencher inactive | GFP quench dose inactive
O=C(O)c1cc(NN=C2CC(c3ccccc3)Oc3ccccc32)ccc1Cl (stereo not given)	none (no result: PKA-R1A act, Rin1 Abl inh, PKA-R2B act)
CNc1ncnc2c1ncn2[C@H]1CN(Cc2ccc(-c3ccccc3)cc2)C[C@@H](CO)O1	Rin1 Abl inh 9.7 (no result: PKA-R1A act, PKA-R2B act, UCH37 DUB inh) | Rin1 Abl conf 13 | GFP quencher inactive
CCOC(=O)N1CCN(CC(=O)Nc2cccc(Br)c2)CC1	none
Cc1ccc(NC(=O)CN2C(=O)N/C(=C/c3cccn3-c3ccc(C(=O)O)cc3)C2=O)cc1	Rin1 Abl inh 9.7, UCH37 DUB inh 21 | Rin1 Abl conf 9.0 | GFP quencher 9.9
CCOC(=O)CN1NC2(CCCC(C)C2)NC1=S (stereo not given)	none
CN=c1scc(C)n1/N=C/c1ccc(O)c(O)c1O	Rin1 Abl inh 36 (no result: UCH37 DUB inh) | Rin1 Abl conf 21 | GFP quencher 20
CN(Cc1ccc(F)cc1)C(=O)c1ccc(NS(=O)(=O)c2ccccc2)cc1	Rin1 Abl inh 9.5 | Rin1 Abl conf inactive | GFP quencher inactive
CCCCOC(=O)C1=C(C)NC2(O)c3ccccc3C(=O)C12O (stereo not given)	Rin1 Abl inh 7.8 | Rin1 Abl conf inactive | GFP quencher inactive
CCOC(=O)C1CCCN(S(=O)(=O)c2c(C)c(C)cc(C)c2C)C1 (stereo not given)	none
COCCC(=O)Nc1ccc2c(c1)CN(C(=O)CSC)CC2	none
CCCS(=O)(=O)NC(=O)C1(C)CCCN(C(=O)c2ccc(F)c(Cl)c2)C1 (stereo not given)	Rin1 Abl inh 17 (no result: PKA-R1A act, PKA-R2B act, UCH37 DUB inh) | Rin1 Abl conf inactive | GFP quencher inactive
O=C(Cn1c(=O)n(-c2ccccc2)c(=O)c2sccc21)N1CCCC1	none
CCOC(=O)CCCCC(=O)c1[nH]c(=O)[nH]c1C[n+]1ccc(C)cc1	Rin1 Abl inh 23 | Rin1 Abl conf 30 | GFP quencher inactive | GFP quench dose inactive
COc1ccccc1C(=O)Nc1ccc(C(=O)N2CCCCC2)cc1	Rin1 Abl inh 14 | Rin1 Abl conf 13 | GFP quencher inactive
CCc1cc(=O)[nH]c(SCC(=O)N2CCOCC2)n1	none
Cc1ccc2[nH]c(=O)c(C(c3nnnn3C(C)(C)C)N(Cc3ccco3)CC3CCCO3)cc2c1 (stereo not given)	none
N#Cc1ccc(NC(=O)Nc2cccc(C#N)c2)cc1	Rin1 Abl inh 8.0 (no result: UCH37 DUB inh) | Rin1 Abl conf inactive | GFP quencher inactive
CC(C)n1ncc2c(C(=O)Nc3ccc(S(C)(=O)=O)cc3)cc(C3CC3)nc21	none
Cc1cccc(NC(=O)[C@@H](CC(C)C)NC(=O)[C@@H]2Cc3ccccc3CN2)c1	Rin1 Abl inh 30 | Rin1 Abl conf inactive | GFP quencher inactive
COc1ccc(SCCCn2c(=O)c3c(ncn3C)n(C)c2=O)cc1	Rin1 Abl inh 7.7 | Rin1 Abl conf inactive | GFP quencher inactive
O=C1CC(NCCc2ccccc2)C(=O)N1CCc1ccccc1 (stereo not given)	none
COc1ccc(-c2csc(N(CCCN(C)C)C(=O)c3ccc(F)cc3)n2)cc1	none
